Screening data from PubChem.
Rows were chosen to be rich in hits. Some 2.3% of all compounds tested hit in one or more screens of this group.
STEP block – STEP (human) phosphatase inhibition; actives 0.25% (n = 360,000); recombinant STEP, OMFP fluorogenic substrate, fluorescence; P54829; inhibition, % at 20 µM;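 active means inhibition at 20 µM, scaled per plate between control wells, above about 37%, limit read from the data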;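 further: 0% = DMSO with enzyme and substrate and 100% = substrate only without enzyme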
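material = STEP tyrosine phosphatase | reagent = fluorogenic phosphatase substrate OMFP at 25 µM final | doses = single compound dose of 20 µM, 1% DMSO final | schedule = 20 min reaction, room temperature, in the dark | measured by = fluorescence, 480/540 nm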
SUMO1 PPI mod – alters human SUMO1 binding to SIM partners | P63165 | SUMO1 binding to a labelled peptide, TR-FRET, 1 h | inhibition, % at 20 µM | actives 0.33% (n = 360,000); in the data active means inhibition above about 37%
Target sequence (P63165 whole entry, looked up): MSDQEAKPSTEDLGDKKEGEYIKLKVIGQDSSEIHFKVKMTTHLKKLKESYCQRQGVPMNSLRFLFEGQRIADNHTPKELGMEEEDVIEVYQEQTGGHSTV
Scp1 inh – Scp-1 (human) phosphatase inhibition; Recombinant Scp1, phosphopeptide, malachite green phosphate absorbance; inhibition, % at 20 µM; actives 0.88% (n = 340,000); AID 493091;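 active means inhibition above about 50% at 20 µM, limit read from the data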;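 further: plate controls were DMSO wells with enzyme for no effect and wells lacking enzyme for full effect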
Target sequence (Q9GZU7 76-261 limits assumed): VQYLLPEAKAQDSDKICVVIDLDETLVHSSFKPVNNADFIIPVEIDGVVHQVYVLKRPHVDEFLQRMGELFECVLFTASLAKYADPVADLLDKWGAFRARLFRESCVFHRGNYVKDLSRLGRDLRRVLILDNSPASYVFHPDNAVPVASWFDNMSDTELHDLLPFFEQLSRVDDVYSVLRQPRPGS
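Test system – truncated SCP-1 phosphatase (76-261aa) · Reagent – Phosphorylated 17-residue peptide substrate · Incubation – 45 min room-temperature reaction, 5 min colour, 30 min stabiliser · Detection – colorimetric phosphate reagent with accelerator and stabiliser, absorbance at 630 nm · Measure – % inhibition at 20 µM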
DNMT1 inh – inhibitors of human DNMT1. inhibition (reported as % activation of signal), % at 10 µM. actives 0.83% (n = 360,000). DNMT1 molecular beacon, Hinp1I cleavage, fluorescence. P26358; in the data active means inhibition above about 50%
Rpn11 inh – Rpn11 (human) deubiquitinase inhibition; O00487; human 26S proteasome, Ub4-pepOG fluorescence polarization; 20S core pre-blocked with epoxomicin; inhibition, % at 20 µM; actives 0.59% (n = 360,000); AID 588493;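 active means inhibition at 20 µM, scaled to each plate's controls, above about 33%, limit read from the data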
Target sequence (O00487 whole entry, looked up): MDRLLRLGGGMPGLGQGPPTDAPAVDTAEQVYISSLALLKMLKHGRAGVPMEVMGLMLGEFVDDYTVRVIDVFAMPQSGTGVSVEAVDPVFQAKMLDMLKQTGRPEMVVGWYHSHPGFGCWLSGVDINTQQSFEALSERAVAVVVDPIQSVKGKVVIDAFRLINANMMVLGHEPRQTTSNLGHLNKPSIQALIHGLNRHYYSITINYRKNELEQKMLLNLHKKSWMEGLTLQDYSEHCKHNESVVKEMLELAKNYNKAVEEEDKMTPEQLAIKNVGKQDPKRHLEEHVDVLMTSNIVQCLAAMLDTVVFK
LMPTP inh – LMPTP (human) inhibition; actives 0.22% (n = 360,000); inhibition, % at 20 µM; P24666; recombinant LMPTP-A, OMFP fluorogenic substrate, fluorescence intensity;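 active means compounds that cut the enzyme signal by at least half of the control window in the single-dose screen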;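 further: plate controls were DMSO wells with enzyme plus substrate for no effect and substrate without enzyme for full effect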
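Test system – LMPTP-A enzyme · Amount – LMPTP-A at 0.625 nM final in the reaction · Buffer or medium – Bis-Tris pH 6.0, DTT, detergent · Reagent – OMFP 400 µM · Doses – single 20 µM dose · Schedule – reaction 50 min, room temperature, dark · Detection – fluorescence intensity of OMFP turnover product · Evaluation – percent inhibition versus substrate-only and uninhibited controls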
DNMT1 interf DR – counter-screen for DNMT1 inhibitors: spectral interference, dose response; shares compounds with DNMT1 inh; molecular beacon fluorescence; IC50, µM; 200 tested, under 10 active; AID 602382; call rule not given here
DNMT1 confirm – DNMT1 inhibition confirmation, single concentration; shares compounds with DNMT1 inh; DNMT1 molecular beacon HinP1I cleavage, fluorescence; inhibition, % at 10 µM; actives 8% (n = 2,300);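 active means average inhibition of at least 30% in the single-concentration confirmation test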
DNMT1 interf – beacon fluorescence artifact counter-screen; shares compounds with DNMT1 inh; actives 1% (n = 2,300); DNMT1 molecular beacon spectral interference counterscreen, fluorescence 485/520; activation (fluorescence interference), % at 10 µM;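 active means activation of at least 30% at 10 µM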;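 further: DNMT1 catalytic domain with a HinP1I cleavage step and a FAM/dabcyl DNA beacon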
The depositor's hits bear a star; . = not tested or not shown.

SMILES	STEP block	SUMO1 PPI mod	Scp1 inh	DNMT1 inh	Rpn11 inh	LMPTP inh	DNMT1 confirm	DNMT1 interf	others
O=C1C(Br)=Cc2cccc3cccc1c23	0	-31	-6	28	-95	0	.	.
COCCNC(=O)c1ccc(-c2cn[nH]c2)c2ccoc12	-3	5	.	68*	0	-3	0	1
Cc1cc(NC(=O)c2ccco2)c(=O)n(Cc2cccc(C(F)(F)F)c2)c1	0	-8	-6	66*	-4	1	3	5
COCC(=O)N(C)C[C@H]1N[C@@](C)(C(=O)OC)[C@H]2C(=O)N(C)C(=O)[C@@H]12	-9	5	0	86*	-6	-1	0	3
CCN(CC)CCOc1ccc2c(c1)C(=NO)c1cc(OCCN(CC)CC)ccc1-2	0	-27	13	61*	2	5	34*	-3	DNMT1 interf DR=>99
O=[N+]([O-])c1ccc(/C=N/Nc2nc(N3CCCCCC3)nc(N3CCCCCC3)n2)o1	2	-6	12	66*	29	4	0	1
Cc1cccc(OCC(=O)Nc2cccc(-c3nnc(-c4ccccc4)o3)c2)c1C	-1	2	2	57*	-4	0	-2	-3
CC(C)(C)NC(=O)CSc1nsc(SCC(=O)NC(C)(C)C)c1C#N	1	-2	-4	-1	2	-1	.	.
O=C(Cn1cc(COc2ccc(C(=O)c3ccccc3)cc2)nn1)c1ccc(O)cc1	-5	5	-14	39	5	0	.	.
Cc1cccc(C)c1-n1nnnc1C(c1cc2ccccc2o1)N1CCN(C/C=C/c2ccccc2)CC1 (centres undefined)	6	1	.	63*	8	6	6	8
O=C(CSc1nc2ccccc2c(=O)n1-c1ccccc1)N1CCc2ccccc21	6	3	3	53*	-2	1	-2	-10
Cc1ccc(NC(=O)C(=Cc2ccc(C(=O)O)cc2)C(=O)Nc2ccc(C)cc2C)c(C)c1	2	4	-13	4	4	0	.	.
COc1ccc(-c2ccc3oc(-c4ccsc4)cc3c2)cc1	0	5	1	17	-9	-2	.	.
Clc1ccc2nc(-c3ccccc3)c(CC3CCCCC3)n2c1	-1	6	.	0	14	-1	.	.
CCCCC1=CC2=C(c3ccco3)C(=O)C(C)(OC(=O)c3ccc(OC)cc3)C(=O)C2=CN1Cc1ccco1 (centres undefined)	4	10	-8	56*	-57	17	-1	3
Cc1ccc(/C=C2\SC(N3CCN(C(c4ccccc4)c4ccccc4)CC3)=NC2=O)o1	3	-1	-6	79*	21	6	-4	-5
COc1ccc2cc3c(N)nn(C(=O)Cc4ccc(Cl)cc4)c3nc2c1	1	3	-3	69*	9	1	0	1
O=c1cc(CCl)nc2sc3ccccc3n12	9	7	46	62*	-12	14	3	-2
COc1ccc(CC(=O)OCC(=O)NC2CCCC(C)C2C)cc1 (centres undefined)	0	-3	-15	7	-1	-2	.	.
O=C(COc1ccc(Br)cc1)Nc1ccc(N2CCOCC2)cc1N1CCOCC1	1	25	0	55*	1	0	5	5
Cc1nn(Cc2ccccc2)c(C)c1NC(=O)CSc1nc(C2CC2)nc2c1cnn2-c1ccccc1	0	1	9	58*	2	0	5	-5
CCCc1nnc(NS(=O)(=O)c2ccc(OC)cc2)s1	-3	1	4	72*	-4	1	2	2
CCN(CC)c1ccc(/C=N/NC(=O)c2nnn(-c3nonc3N)c2-c2ccc(C)cc2)cc1	0	-8	-5	-14	17	1	.	.
Cc1nc2cc(NC(=O)N3CCN(c4ccccn4)CC3)ccc2o1	-3	0	-8	0	-1	5	.	.
N#Cc1c(N)nc2c(c1N)CC(CCl)O2 (centres undefined)	-1	13	-5	93*	-7	4	4	5
SMILES	STEP block	SUMO1 PPI mod	Scp1 inh	DNMT1 inh	Rpn11 inh	LMPTP inh	DNMT1 confirm	DNMT1 interf	others
Cc1cc(Cl)ccc1OCC(=O)Nc1cccc(S(=O)(=O)NC2=NCCCCC2)c1	-2	7	2	95*	-3	1	3	2
O=C(CSc1nc2ncccc2[nH]1)NCc1ccco1	2	1	11	3	-16	-1	.	.
Cc1ccc2nc(NC(=O)/C=C/c3ccc4c(c3)OCO4)sc2c1	10	-1	6	56*	-2	8	2	-4
CC1(C)C[C@H]2C3=CCC4[C@@]5(C)CC[C@H](O)[C@](C)(CO)C5CC[C@@]4(C)[C@]3(C)CC[C@@]2(C)[C@H](O)[C@@H]1O (some centres undefined)	-3	18	-1	22	4	-1	.	.
N#C/C(=C\c1cccc(OCC(=O)O)c1)c1nc2ccccc2[nH]1	-1	-1	-8	0	-3	1	.	.
COc1cccc(C2c3c(-c4cc(Cl)c(C)cc4O)n[nH]c3C(=O)N2Cc2cccnc2)c1 (centres undefined)	1	2	3	98*	0	8	2	4
COc1ccccc1CNC(=O)COC(=O)c1ccccc1SCC(=O)N1CCCC1	0	-2	-1	-1	-6	-1	.	.
O=C(c1cc([N+](=O)[O-])[nH]n1)N1CCSCC1	-1	2	0	0	8	-1	.	.
CC1CCN(C(=O)CNC(=O)c2ccc(Br)o2)CC1	2	1	3	-1	3	-1	.	.
COc1ccc(N=NC2=C(O)CC(C)(C)CC2=O)cc1	0	-31	-2	4	17	1	.	.
CN(C)C(=O)NC(Nc1ccc(Cl)cc1Cl)C(Cl)(Cl)Cl (centres undefined)	-4	-4	-3	9	-5	2	.	.
Cc1c(CCC(=O)O)c(=O)oc2cc3oc4c(c3cc12)CCCC4	-1	14	-1	91*	-4	0	1	3
COc1ccc(NC(=O)CSc2nc3c(cc2C#N)CN(C)CC3)cc1	3	-8	6	71*	7	21	3	5
O=C(N/N=C/c1ccc([N+](=O)[O-])o1)c1cn(-c2ccccc2)nc1-c1ccccc1	-1	6	-3	32	23	1	.	.
CCN(CC)c1ccc(/C=C(\C#N)C(N)=S)cc1	-3	-157	11	1	.	16	.	.
